T cell modulator = T cell immune modulators affecting CD8 T cell-vesicle binding. 2C CD8+ T cell-vesicle binding, flow cytometry; active compounds read low. response (vesicle binding), % at 7 µM. actives 0.068% (n = 330,000). AID 2052;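 active = response, share of CD8 T cells binding vesicles, and their 90th percentile fluorescence all below set limits, cut at about 80% in these data, passing the limit was not always enough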;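 note: values below 100% mean blocked vesicle binding to the CD8+ T cells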
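Benchmarks: naked versus QL9-loaded vesicles / Assay system: purified 2C TCR transgenic mouse naive CD8+ T cells / Technique: high-throughput flow cytometry with anti-B7-1 and anti-CD8 staining / Timing: Cell–vesicle co-incubation 1.5 h at 37 °C, staining 20 min on ice / Read-out: percent CD8+ FL2 mean versus row control / Probe or stimulus: QL9-loaded Drosophila micro-vesicles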
NALP1 inh = blocks the NALP1 inflammasome reconstituted in yeast; S. cerevisiae NALP1/ASC/caspase-1 growth, X-gal OD620, 72 h; inhibition, % at 10 µM; actives 0.61% (n = 280,000); AID 2071; in the data active = inhibition mostly above about 24%, no sharp cut-off; inactive = mostly below about 32%
NLRP3 yeast inh = inhibitors of NALP3 inflammasome in yeast; Yeast reconstituted NLRP3/ASC/caspase-1, beta-gal luminescence, 24 h; inhibition, % at 10 µM; actives 0.39% (n = 330,000);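 active = inhibition of 50% or more; inactive = inhibition below 50%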;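 note: plate controls were induced DMSO wells for no effect and uninduced yeast grown without galactose for full effect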
A1 inh = inhibitors of the anti-apoptotic protein A1, read as caspase activation; MEF A1-2A-BIM cells, Caspase-Glo 3/7 luminescence, 3 h; percent of clofoctol response, vehicle zero; caspase activation, % (concentration not given with the values); actives 0.066% (n = 330,000); AID 2462;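 active = over half of replicate activation scores above 10%, or exactly half above 10 with the replicate mean above 10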
NALP3 yeast conf = confirmation of NALP3 inhibitors in yeast. shares compounds with NLRP3 yeast inh. inhibition, % at 10 µM. yeast expressing human NALP3, luminescence. AID 435006. actives 81% (n = 1,300); in the data active = inhibition above about 48%
Casp1 ASC ctr = counter-screen for NALP3 inhibitors: yeast caspase-1-ASC; shares compounds with NLRP3 yeast inh; yeast expressing Caspase-1-ASC, luminescence counter screen; inhibition, % at 10 µM; actives 66% (n = 1,000)
NALP3 yeast rt = confirmation retest of NALP3 inhibitors in yeast; shares compounds with NLRP3 yeast inh; yeast expressing human NALP3, luminescence read-out; inhibition, % at 10 µM; actives 53% (n = 1,000); AID 488794
An asterisk follows results filed as active; i = inactive; u = inconclusive; x = not tested or not shown. This is a sample that favours compounds with a hit; in the whole collection about 1% have one here. Cut-off read from the data, not from the text of the source, unless noted: active = inhibition above about 50%; inactive = the rest.

SMILES | T cell modulator | NALP1 inh | NLRP3 yeast inh | A1 inh | NALP3 yeast conf | Casp1 ASC ctr | NALP3 yeast rt
CN(C)c1ccc(/C=C/c2ccc3ccccc3[n+]2C)cc1 | 399.3 | 60.3* | 52.1* | -1.1 | 32.8 | x | x
COc1cc(/C=C2\C(=N)N3N=C(S(C)(=O)=O)SC3=NC2=O)ccc1OCCOc1ccccc1C | i | -2.5 | x | 0.6 | x | x | x
O=C1NCC2=C1C(c1ccc(Br)cc1)Nc1ccccc1N2 (stereo not given) | 672.1 | 4.8 | 52.3* | -0.4 | 63.2* | 41.1 | 33.1
O=C(/C=C/c1ccccc1)Oc1cccc2cccnc12 | 591.9 | -21.6 | 34.8 | -0.3 | x | x | x
COc1ccc2cc(C(N)=O)c(=Nc3ccc(C)cc3)oc2c1 | 575.8 | 0.0 | 21.7 | 0.5 | x | x | x
CCN(CC(=O)NCc1cccs1)CC(=O)Nc1cccc(S(N)(=O)=O)c1 | 576.4 | x | 5.4 | x | x | x | x
N/C(=N\N=C/c1ccc(F)cc1)N/N=C\c1ccc(F)cc1 | 149.8 | -10.1 | 63.9* | 0.9 | 76.2* | 69.9* | 64.7*
O=C(CCc1nnc2ccc(N3CCC4(CC3)OCCO4)nn12)NCc1ccc(F)cc1 | 279.0 | 0.7 | 4.0 | -0.3 | x | x | x
COc1cc(OC)c(NC(=O)CCNS(=O)(=O)c2ccc3c(c2)CC(C)N3C(C)=O)cc1Cl (stereo not given) | 384.8 | -12.7 | 14.7 | -0.3 | x | x | x
O=C1C(Nc2ccccc2)=C(N2CCCCC2)C(=O)c2ccccc21 | 346.8 | 4.3 | 25.8 | -1.2 | x | x | x
CCSc1nnnn1-c1ccccc1 | 237.9 | 2.0 | -3.2 | 0.0 | x | x | x
O=C(c1cccs1)c1coc2ccc(O)cc12 | 388.4 | -0.2 | 66.8* | -4.3 | 86.2* | 87.0* | 76.5*
CCC(C)NC(=O)c1cc2c(=O)n(CC)c3ccccc3c2s1 (stereo not given) | 232.1 | 14.3 | -1.5 | -0.2 | x | x | x
COc1ccc(C(=O)COC(=O)c2sc(C)nc2C)cc1F | 332.0 | x | 22.4 | -1.4 | x | x | x
CN(C)c1ccc(N=Nc2ccc(S(N)(=O)=O)cc2)cc1 | 493.3 | 25.1 | 33.1 | 0.9 | x | x | x
CCC(=O)N1CCN(CCN=CC2=C(O)CC(c3cccs3)CC2=O)CC1 (stereo not given) | 165.4 | -3.9 | 55.7* | -0.7 | 55.9* | 44.9 | 44.6
CN=C(NC1CCCCC1)c1ccc([N+](=O)[O-])cc1 | 251.1 | -0.5 | 15.6 | 0.2 | x | x | x
CO/N=C/NC(=O)Cc1cn(-c2ncc(C(F)(F)F)cc2Cl)c2ccccc12 | 141.1 | 14.5 | 56.2* | -0.6 | 63.5* | 38.0 | 38.5
c1ccc2c(c1)CSc1ccccc1N2 | 301.6 | x | 53.3* | -0.9 | 30.2 | x | x
Cc1ccc(C(=O)/C=C2/NC(=O)CS2)cc1 | 383.5 | 1.7 | 60.9* | -1.5 | 66.9* | 52.0* | 53.7*
Cc1ccc(C(=O)NNC(=S)NC(=O)c2ccc(Cl)cc2)cc1 | 304.9 | -4.5 | 71.1* | 1.3 | 78.2* | 73.7* | 72.4*
Cc1ccc(NC(=O)CN(C)C(=O)c2cc(S(=O)(=O)N(C)C)ccc2N2CCCC2)cc1 | 381.9 | x | 23.7 | -0.1 | x | x | x
Cc1ccc(OC(=O)c2ccc(C)c(C)c2)cn1 | i | 4.7 | 54.3* | -1.9 | 53.9* | 74.8* | 45.5
COc1ccc(OC)c2sc(N(CCCN(C)C)C(=O)CCS(=O)(=O)c3ccccc3)nc12 | 124.5 | x | 26.0 | u | x | x | x
CCCCOc1cccc(C(=O)N(Cc2ccccc2)C2CCS(=O)(=O)C2)c1 (stereo not given) | 185.7 | -11.4 | -10.0 | -0.2 | x | x | x
SMILES | T cell modulator | NALP1 inh | NLRP3 yeast inh | A1 inh | NALP3 yeast conf | Casp1 ASC ctr | NALP3 yeast rt
O=[N+]([O-])c1ccc(N2CCCC2)cc1N1CCCC1 | 255.2 | -8.6 | 58.2* | 0.8 | 52.5* | 63.3* | 52.6*
COc1ccccc1-c1sc2cc3c(cc2c1-c1ccc(OCCN2CCCCC2)cc1)OCO3 | 319.4 | x | 64.1* | 1.1 | 48.6* | 46.5 | 43.0
CCCCc1ccc(NC(=S)NCc2ccc(OC)cc2)cc1 | 281.4 | -4.0 | 50.3* | 0.4 | 72.5* | 55.1* | 34.9
COc1ccc(OC)c(C(C[N+](=O)[O-])c2c(C)cc3ccccn23)c1 (stereo not given) | 518.8 | 27.4 | 64.0* | -0.6 | 44.0 | 66.7* | 37.2
O=c1c2ccccc2nc(-c2ccc([N+](=O)[O-])cc2)n1O | 149.3 | 0.6 | 58.0* | -0.2 | 74.2* | 51.3* | 57.5*
O=C(Nc1nccs1)c1ccc(Cl)s1 | 491.9 | 0.9 | 51.0* | -2.7 | 69.6* | 60.5* | 49.5
Cc1cc(C)c(C)c(S(=O)(=O)NC2CCCCC2)c1C | 490.8 | 2.6 | 52.7* | -1.1 | 45.7 | 38.5 | 27.1
C=C(C)[C@@H]1CC[C@]2(C(=O)O)CC[C@]3(C)[C@H](CC[C@@H]4[C@@]5(C)CC[C@H](O)C(C)(C)[C@@H]5CC[C@]43C)[C@@H]12 | 105.0 | 5.2 | 43.2 | -0.8 | x | x | x
CC(NC(=O)c1ccc(Br)cc1)c1ccc2c(c1)CCCC2 (stereo not given) | 407.1 | 34.5 | 32.4 | -0.5 | x | x | x
CC(=O)Oc1oc(-c2ccccc2)nc1C=Nc1ccc(N(C)C)cc1 | 278.8 | -3.4 | 13.7 | -0.7 | x | x | x
C[C@@H](C[C@@H](O)[C@H](O)C(C)(C)O)[C@@H]1CC[C@]2(C)C3=CC[C@H]4C(C)(C)C(=O)CC[C@]4(C)[C@H]3CC[C@@]12C | 411.0 | 43.8* | 61.9* | 0.6 | 75.8* | x | x
COCCCN(C(=S)Nc1cc(Cl)cc(Cl)c1)C(C)c1ccccn1 (stereo not given) | 130.5 | x | 10.1 | -0.3 | x | x | x
CCN(CC)c1ccc(Nc2nc(Cl)ncc2Br)cc1 | 264.0 | 38.0 | 53.5* | 0.7 | 63.6* | 54.4* | 44.3
CC1(C)c2ccccc2-n2c1cc1oc(=O)cc(O)c1c2=O | 322.5 | x | 76.1* | 1.3 | 80.0* | 66.8* | 72.2*
CC(C)(C)N1C(=O)[C@H]2[C@@H](c3ccc(Br)cc3)N3C(=O)N(c4cccc(Cl)c4)C(=O)[C@@]3(Cc3ccccc3)[C@H]2C1=O | 490.6 | x | 6.1 | 0.6 | x | x | x
Cc1[nH]c(C)c(S(=O)(=O)NCCc2ccc(S(N)(=O)=O)cc2)c1C(=O)N1CCCC1 | 285.8 | 18.3 | 11.2 | 0.3 | x | x | x
O=c1cc(-c2ccc(O)cc2)oc2ccc3ccccc3c12 | 190.3 | x | 60.9* | -8.5 | 80.8* | 58.0* | 54.1*
Nn1c(SCc2ccc(Br)cc2)nnc1-c1ccccn1 | 365.2 | 1.0 | 64.6* | -1.8 | 67.2* | 53.9* | 56.1*
OCCN1CCN(Cc2cc(Cl)c3cccnc3c2O)CC1 | 659.6 | 6.8 | 25.6 | 0.5 | x | x | x
O=C(c1ccc(-c2ccccc2)cc1)C1CCCN(Cc2ccncc2)C1 (stereo not given) | 159.6 | 21.0 | 47.6 | 0.2 | x | x | x
CCN(CC)c1ccc2nc3ccccc3[n+](CC)c2c1 | 219.3 | 28.3 | 66.8* | -0.8 | 72.8* | 43.5 | 57.2*
COC(=O)CNc1cc(S(=O)(=O)N2CCCCC2)ccc1Oc1ccc(C(=O)OC)cc1 | 296.8 | 30.8 | 66.3* | 1.0 | 69.7* | 39.2 | 28.6
CN(CCOc1ccccc1)c1ccc(S(=O)(=O)N2CCCCC2)cn1 | 209.7 | -9.1 | 55.5* | -0.8 | 59.6* | 47.5 | 51.8*
O=c1cc(-c2ccc(O)cc2)oc2c1ccc1ccccc12 | 236.4 | x | 23.0 | -0.5 | x | x | x
COC(=O)Nc1ccc(SCC(=O)c2cccc([N+](=O)[O-])c2)cc1 | 217.0 | 24.0 | 54.1* | 2.3 | 62.8* | 58.2* | 40.6

Compound activity as filed in PubChem.
